Measurements from paper PMC10432884 (Clinical and Translational Science, 2023).
Where two headings read alike, the source gives them in different places.

What was measured:
[1] = MAD phase pharmacokinetics; format: in vivo, human; conditions: for concentration at 14 day / concentration at 11 day / concentration at 12 day / concentration at 13 day / Tmax / AUC / Cmax / concentration at 1 day: human, plasma, oral; for concentration at 14 day / concentration at 11 day / concentration at 12 day / concentration at 13 day / concentration at 1 day: C trough; for concentration at 11 day: day 11; for concentration at 12 day: day 12; for concentration at 13 day: day 13; for AUC: AUC τ; for Cmax: C max
Procedure, shortened: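 MAD phase, 2–15 mg q.d. oral for 14 days. Plasma was sampled predose daily and 15 min–48 h on days 1 and 14. Urine was pooled over 24 h on days 1 and 14. One CSF sample was taken 3 h postdose on day 7 (10 mg cohort). All matrices were assayed by validated LC-MS/MS. Derived: Cmax, Tmax, t1/2, AUCτ, Ctrough, peak-to-trough ratio, accumulation ratios, and CSF/plasma ratio corrected for protein binding. Results reported as geometric means (95% CI) and medians.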

[2] = test system: healthy subjects; experiment: SAD phase CNS test battery; format: in vivo, human
[3] = First-in-human trial, all phases: overall pharmacokinetics; format: in vivo
[4] = monkeys, preclinical experiments, cited from earlier work
[5] = test system: rodents; conditions: treated rodents; cited from earlier work
[6] = 5 mg, GeoMean, MAD 5 mg q.d., day 1
[7] = 5 mg, GeoMean, MAD 5 mg q.d., day 14
[8] = 5 mg, Median, MAD 5 mg q.d., day 1
[9] = 5 mg, Median, MAD 5 mg q.d., day 14
[10] = 10 mg, GeoMean, MAD 10 mg q.d., day 1
[11] = 10 mg, GeoMean, MAD 10 mg q.d., day 14
[12] = 10 mg, Median, MAD 10 mg q.d., day 1
[13] = 10 mg, Median, MAD 10 mg q.d., day 14
[14] = 15 mg, GeoMean, MAD 15 mg q.d., day 1
[15] = 15 mg, GeoMean, MAD 15 mg q.d., day 14
[16] = 15 mg, Median, MAD 15 mg q.d., day 1
[17] = 15 mg, Median, MAD 15 mg q.d., day 14

**Q.** With Fc1ccccc1Cc1nc(-c2nc(C(F)(F)F)n[nH]2)cn2ccnc12 [zagociguat, 8‐(2‐fluorobenzyl)‐6‐(3‐(trifluoromethyl)‐1H‐1,2,4‐triazol‐5‐yl)imidazo[1,2‐a]pyrazine] as the molecule, how does the concentration at 14 day ([1]; 2 mg, GeoMean, MAD 2 mg q.d., day 14) read?
**A.** 624 ng/mL

**Q.** And the concentration at 11 day ([1]; 2 mg, Median, MAD 2 mg q.d.)?
**A.** 579 ng/mL

**Q.** What about the concentration at 12 day ([1]; 2 mg, Median, MAD 2 mg q.d.) of the same molecule?
**A.** 584 ng/mL

**Q.** And the concentration at 13 day ([1]; 2 mg, Median, MAD 2 mg q.d.)?
**A.** 610 ng/mL

**Q.** What about the concentration at 14 day ([1]; 2 mg, Median, MAD 2 mg q.d., day 14) of the same molecule?
**A.** 632 ng/mL

**Q.** What about the Tmax ([1]; 2 mg, T max, Median, MAD 2 mg q.d., day 1) of the same molecule?
**A.** 1 h

**Q.** And the Tmax ([1]; 2 mg, T max, Median, MAD 2 mg q.d., day 14)?
**A.** 1 h

**Q.** What about the AUC [1, 6] of the same molecule?
**A.** 11000 ng·h/mL

**Q.** What about the AUC [1, 7] of the same molecule?
**A.** 42100 ng·h/mL

**Q.** What about the AUC [1, 8] of the same molecule?
**A.** 11500 ng·h/mL

**Q.** And the AUC [1, 9]?
**A.** 43900 ng·h/mL

**Q.** And the Cmax [1, 6]?
**A.** 602 ng/mL

**Q.** What about the Cmax [1, 7] of the same molecule?
**A.** 2080 ng/mL

**Q.** What about the Cmax [1, 8] of the same molecule?
**A.** 597 ng/mL

**Q.** What about the Cmax [1, 9] of the same molecule?
**A.** 2230 ng/mL

**Q.** And the concentration at 1 day [1, 6]?
**A.** 389 ng/mL

**Q.** And the concentration at 11 day ([1]; 5 mg, GeoMean, MAD 5 mg q.d.)?
**A.** 1480 ng/mL

**Q.** What about the concentration at 12 day ([1]; 5 mg, GeoMean, MAD 5 mg q.d.) of the same molecule?
**A.** 1500 ng/mL

**Q.** And the concentration at 13 day ([1]; 5 mg, GeoMean, MAD 5 mg q.d.)?
**A.** 1510 ng/mL

**Q.** What about the concentration at 14 day [1, 7] of the same molecule?
**A.** 1540 ng/mL

**Q.** What about the concentration at 1 day [1, 8] of the same molecule?
**A.** 410 ng/mL

**Q.** And the concentration at 11 day ([1]; 5 mg, Median, MAD 5 mg q.d.)?
**A.** 1540 ng/mL

**Q.** And the concentration at 12 day ([1]; 5 mg, Median, MAD 5 mg q.d.)?
**A.** 1580 ng/mL

**Q.** And the concentration at 13 day ([1]; 5 mg, Median, MAD 5 mg q.d.)?
**A.** 1580 ng/mL

**Q.** What about the concentration at 14 day [1, 9] of the same molecule?
**A.** 1640 ng/mL

**Q.** What about the Tmax ([1]; 5 mg, T max, Median, MAD 5 mg q.d., day 1) of the same molecule?
**A.** 2 h

**Q.** And the Tmax ([1]; 5 mg, T max, Median, MAD 5 mg q.d., day 14)?
**A.** 3 h

**Q.** And the AUC [1, 10]?
**A.** 20100 ng·h/mL

**Q.** And the AUC [1, 11]?
**A.** 76800 ng·h/mL

**Q.** And the AUC [1, 12]?
**A.** 21500 ng·h/mL

**Q.** And the AUC [1, 13]?
**A.** 82100 ng·h/mL

**Q.** What about the Cmax [1, 10] of the same molecule?
**A.** 1070 ng/mL

**Q.** What about the Cmax [1, 11] of the same molecule?
**A.** 3910 ng/mL

**Q.** What about the Cmax [1, 12] of the same molecule?
**A.** 1140 ng/mL

**Q.** And the Cmax [1, 13]?
**A.** 4050 ng/mL

**Q.** And the concentration at 1 day [1, 10]?
**A.** 751 ng/mL

**Q.** What about the concentration at 11 day ([1]; 10 mg, GeoMean, MAD 10 mg q.d.) of the same molecule?
**A.** 2760 ng/mL

**Q.** And the concentration at 12 day ([1]; 10 mg, GeoMean, MAD 10 mg q.d.)?
**A.** 2910 ng/mL

**Q.** And the concentration at 13 day ([1]; 10 mg, GeoMean, MAD 10 mg q.d.)?
**A.** 2840 ng/mL

**Q.** What about the concentration at 14 day [1, 11] of the same molecule?
**A.** 2850 ng/mL

**Q.** What about the concentration at 1 day [1, 12] of the same molecule?
**A.** 750 ng/mL

**Q.** And the concentration at 11 day ([1]; 10 mg, Median, MAD 10 mg q.d.)?
**A.** 3090 ng/mL

**Q.** What about the concentration at 12 day ([1]; 10 mg, Median, MAD 10 mg q.d.) of the same molecule?
**A.** 3240 ng/mL

**Q.** And the concentration at 13 day ([1]; 10 mg, Median, MAD 10 mg q.d.)?
**A.** 3190 ng/mL

**Q.** What about the concentration at 14 day [1, 13] of the same molecule?
**A.** 2820 ng/mL

**Q.** What about the Tmax ([1]; 10 mg, T max, Median, MAD 10 mg q.d., day 1) of the same molecule?
**A.** 3 h

**Q.** What about the Tmax ([1]; 10 mg, T max, Median, MAD 10 mg q.d., day 14) of the same molecule?
**A.** 2.2 h

**Q.** What about the AUC [1, 14] of the same molecule?
**A.** 31300 ng·h/mL

**Q.** And the AUC [1, 15]?
**A.** 116000 ng·h/mL

**Q.** And the AUC [1, 16]?
**A.** 30100 ng·h/mL

**Q.** What about the AUC [1, 17] of the same molecule?
**A.** 112000 ng·h/mL

**Q.** And the Cmax [1, 14]?
**A.** 1620 ng/mL

**Q.** And the Cmax [1, 15]?
**A.** 5850 ng/mL

**Q.** What about the Cmax [1, 16] of the same molecule?
**A.** 1530 ng/mL

**Q.** And the Cmax [1, 17]?
**A.** 5800 ng/mL

**Q.** And the Tmax ([1]; 15 mg, T max, Median, MAD 15 mg q.d., day 1)?
**A.** 3 h

**Q.** What about the Tmax ([1]; 15 mg, T max, Median, MAD 15 mg q.d., day 14) of the same molecule?
**A.** 3.5 h

**Q.** And the Tmax ([1]; Median observed T max, range, MAD all doses, days 1 and 14)?
**A.** 1 to 3.5 h

**Q.** And the Drug accumulation ([1]; treatment period of 14 days)?
**A.** moderate drug accumulation

**Q.** What about the “pEEG and CNS tests, differences between placebo and zagociguat groups” value [2] of the same molecule?
**A.** No dose‐dependent or consistent statistically significant differences

**Q.** And the half-life ([3]; human, plasma, oral)?
**A.** 52.8 to 67.1 h

**Q.** What about the Exposure vs dose ([3]; single and multiple escalating doses) of the same molecule?
**A.** increased in a dose‐proportional manner

**Q.** What about the “Geometric mean CSF/free plasma ratio” value ([4]; intravenous administration) of the same molecule?
**A.** 0.57

**Q.** And the “Geometric mean CSF/free plasma ratio” value ([4]; oral administration)?
**A.** 0.48

**Q.** And the “cGMP concentrations in CSF” value [5]?
**A.** increases in cGMP concentrations
